For 33 molecules, IC50 results are on record in ChEMBL document CHEMBL1137146, “Thiourea inhibitors of herpesviruses. Part 3: Inhibitors of varicella zoster virus” (Bioorg Med Chem Lett, 2004).

The first assay deals with Human alphaherpesvirus 3. The assay is described as follows: inhibitory concentration against Varicella zoster virus. Format: functional, organism-based.
Settings: not given
The method, boiled down: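 Compounds serially diluted and tested in duplicate against VZV. IC50 obtained by curve fitting with a sigmoidal Hill slope (0–100) model. The rest of the assay procedure follows earlier published work and is not given here.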
The IC50 is the concentration that gives 50% inhibition. Low values mean higher potency, high ones lower potency. In turn, `C[C@@H](NC(=S)Nc1ccc(NC(=O)c2ccccc2F)cc1)c1ccccc1` (stereo in doubt; 9) showed an IC50 of 700 nM.
`C[C@@H](NC(=S)Nc1ccc(NC(=O)c2ccccc2F)cc1)c1ccc(Br)cc1` (stereo in doubt; 11) had an IC50 of 130 nM.
In turn, `C[C@@H](NC(=S)Nc1ccc(NC(=O)c2ccccc2F)cc1)c1ccc(Br)cc1` (stereo in doubt; 12) yielded an IC50 of 49100 nM.
Consider `C[C@@H](NC(=S)Nc1ccc(NC(=O)c2ccccc2F)cc1)c1ccccc1` (stereo in doubt; 10), for which the IC50 was > 19100 nM.

Still in this assay, the particulars now being: Human alphaherpesvirus 3.
Consider `Cc1cc(NC(=O)c2ccccc2F)ccc1N/C(S)=N/C(C)c1ccc(F)cc1` (stereo not drawn), for which the IC50 stood at 990 nM.
The same measure, in the same setting: as for `CC(/N=C(\S)Nc1ccc(NC(=O)c2cc3ccccc3cn2)cc1)c1ccc(F)cc1` (stereo not drawn), the figure is 180 nM.
In the case of `CC(NC(=O)Nc1ccc(NC(=O)c2ccccc2F)c(C#N)c1)c1ccc(F)cc1` (stereo not drawn), 30 nM corresponded to half-maximal inhibition (IC50).
As to `CC(/N=C(\S)Nc1ccc(NC(=O)c2ccc3ccccc3n2)cc1)c1ccc(F)cc1` (stereo not drawn), half-maximal inhibition (IC50) required 90 nM.
Same read-out and setting: as for `CC(/N=C(\S)Nc1ccc(NC(=O)c2ccccc2F)cc1)c1cc2ccccc2o1` (stereo not drawn), the figure is 180 nM.
In turn, `CC(/N=C(\S)Nc1ccc(NC(=O)c2ccccc2F)c(C#N)c1)c1ccc(F)cc1` (stereo not drawn) showed an IC50 of 110 nM.
`CC(/N=C(\S)Nc1ccc(NC(=O)c2ccccc2F)cc1Cl)c1ccc(F)cc1` (stereo not drawn) registered an IC50 of 1370 nM.
On the same count and under the same terms, then `CC(/N=C(\S)Nc1ccc(-c2cc(Cc3ccccc3)no2)cc1)c1ccc(F)cc1` (stereo not drawn), with 190 nM.
On the same count and under the same terms, then `CC(/N=C(\S)Nc1ccc(NC(=O)c2ccccc2F)c(C(F)(F)F)c1)c1ccc(F)cc1` (stereo not drawn), with 60 nM; and `CC(C)(/N=C(\S)Nc1ccc(NC(=O)c2ccccc2F)cc1)c1ccccc1`, with 9700 nM.
For `COc1cc(NC(=O)c2ccccc2F)ccc1/N=C(\S)NC(C)c1ccc(F)cc1` (stereo not drawn), the IC50 was 1540 nM.
Regarding `CC(/N=C(\S)Nc1ccc(NC(=O)c2ccccc2F)cc1)c1ccc(C#N)cc1` (stereo not drawn), half-maximal inhibition (IC50) required 960 nM.
The same measure, in the same setting: as for `COc1ccccc1C(=O)Nc1ccc(N/C(S)=N/C(C)c2ccc(F)cc2)cc1` (stereo not drawn), the figure is 190 nM; as for `CC(/N=C(\S)Nc1ccc(NC(=O)c2ccccc2F)cc1)c1ccc2ccccc2c1` (stereo not drawn), 4510 nM.
Still for that read-out and setting: then `O=C(Nc1ccc(N/C(S)=N/Cc2ccccc2)cc1)c1ccccc1F`, with > 26300 nM.
Still for that read-out and setting: then `CC(/N=C(\S)Nc1ccc(NC(=O)c2ccccc2F)c(C#N)c1)c1cc2ccccc2o1` (stereo not drawn), with 110 nM; and `Cc1cc(N/C(S)=N/C(C)c2ccc(F)cc2)ccc1NC(=O)c1ccccc1F` (stereo not drawn), with 120 nM; and `CCOc1cc(N/C(S)=N/C(C)c2ccc(F)cc2)ccc1NC(=O)c1ccccc1F` (stereo not drawn), with 570 nM.
Regarding `CC(/N=C(\S)Nc1cc(Br)c(NC(=O)c2ccccc2F)c(Br)c1)c1ccc(F)cc1` (stereo not drawn), the IC50 was found to be 70 nM.
On the same count and under the same terms, then `CC(NC(=S)Nc1ccc(NC(=O)c2ccccc2F)cc1)c1ccc(Br)cc1` (stereo not drawn), with 420 nM.
Molecule `CC(/N=C(\S)Nc1ccc(NC(=O)c2ccccc2F)cc1)c1csc2ccccc12` (stereo not drawn) displayed an IC50 of 3560 nM.
Same read-out and setting: then `CC(/N=C(\S)Nc1ccc(NC(=O)c2ccccc2F)cc1)c1c[nH]c2ccccc12` (stereo not drawn), with 9480 nM; and `CCC(/N=C(\S)Nc1ccc(NC(=O)c2ccccc2F)cc1)c1ccc(F)cc1` (stereo not drawn), with > 17600 nM.
Same read-out and setting: as for `CC(NC(=S)Nc1ccc(NC(=O)c2ccccc2F)cc1)c1ccccc1` (stereo not drawn), the figure is 1300 nM; as for `CC(NC(=O)Nc1ccc(NC(=O)c2ccccc2F)c(C#N)c1)c1cc2ccccc2o1` (stereo not drawn), 110 nM; as for `CC(/N=C(\S)Nc1ccc(NC(=O)c2ccccc2F)cc1)c1ccc(F)cc1` (stereo not drawn), 600 nM.
The same measure, in the same setting: then `CC(/N=C(\S)Nc1ccc(NC(=O)c2ccccc2F)cc1)c1ccc(Cl)cc1` (stereo not drawn), with 210 nM; and `CC(/N=C(\S)Nc1ccc(-c2cc(-c3ccnc4ccccc34)no2)cc1)c1ccc(F)cc1` (stereo not drawn), with 190 nM; and `COc1cc(N/C(S)=N/C(C)c2ccc(F)cc2)ccc1NC(=O)c1ccccc1F` (stereo not drawn), with 90 nM.
